Results reported in publication PMC12177174 (iScience, 2025).
“And” between values parts separate entries of the source, which are not always exact repeats. Identical values can stand only once.

Key:
Phase 1 Part 1 = type: in vivo, homo sapiens
In short: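 Healthy adults were randomized to one oral dose of test compound (7, 20 or 40 mg; 6 active, 2 placebo per cohort), with a sentinel pair per cohort. Participants stayed in the unit ≥72 h post-dose, with follow-up at 6 ± 1 day. Adverse events were graded by CTCAE, and relatedness was assessed by the investigator. Placebo participants were pooled across cohorts.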

Phase 1 Part 2 = type: in vivo, homo sapiens
In short: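 Healthy adults got test compound (5, 15 or 20 mg) or placebo once daily on day 1 and days 3–16. The first cohort had 6 active and 2 placebo; later cohorts had 8 active and 3 placebo, each starting with a 2:1 sentinel group. Participants were discharged day 19, with follow-up 6 ± 1 and 29 ± 2 days after the last dose. Events were graded by CTCAE, with investigator-assessed relatedness. Placebo was pooled.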

Structure (SMILES): Cc1cc(-c2nccc3c2ccn3CC(=O)Nc2ccc(-c3cnccn3)cn2)ccn1 [AZD5055]
- Participants with at least one TEAE (Phase 1 Part 1; Part 1, 7 mg): 2 (33.3%) n (%)
- Participants with a grade 2 TEAE of nsVT (Phase 1 Part 1; Part 1, 20 mg): One
- Participants with at least one TEAE (Phase 1 Part 1; Part 1, 20 mg): 1 (16.7%) n (%)
- Participants with at least one TEAE (Phase 1 Part 1; Part 1, 40 mg): 1 (16.7%) n (%)
- Any TEAEs possibly related to the IMP (as assessed by investigator) (Phase 1 Part 1; Part 1 SAD pooled, N=18): 3 (16.7%) n (%)
- Abdominal pain upper (Phase 1 Part 1; Part 1 SAD pooled, n=18): 1 (5.6) n (%)
- Application site scab (Phase 1 Part 1; Part 1 SAD pooled, n=18): 1 (5.6) n (%)
- Cardiac disorders (Phase 1 Part 1; Part 1 SAD pooled, n=18): 1 (5.6) n (%)
- Coronavirus infection (Phase 1 Part 1; Part 1 SAD pooled, n=18): 0 n (%)
- Cough (Phase 1 Part 1; Part 1 SAD pooled, n=18): 0 n (%)
- Dermatitis contact (Phase 1 Part 1; Part 1 SAD pooled, n=18): 0 n (%)
- Dizziness (Phase 1 Part 1; Part 1 SAD pooled, n=18): 1 (5.6) n (%)
- Dysgeusia (Phase 1 Part 1; Part 1 SAD pooled, n=18): 0 n (%)
- Epistaxis (Phase 1 Part 1; Part 1 SAD pooled, n=18): 0 n (%)
- Erythema (Phase 1 Part 1; Part 1 SAD pooled, n=18): 0 n (%)
- Folliculitis (Phase 1 Part 1; Part 1 SAD pooled, n=18): 0 n (%)
- Gastrointestinal disorders (Phase 1 Part 1; Part 1 SAD pooled, n=18): 1 (5.6) n (%)
- General disorders and administration site conditions (Phase 1 Part 1; Part 1 SAD pooled, n=18): 2 (11.1) n (%)
- Headache (Phase 1 Part 1; Part 1 SAD pooled, n=18): 0 n (%)
- Infections and infestations (Phase 1 Part 1; Part 1 SAD pooled, n=18): 0 n (%)
- Injury, poisoning and procedural complications (Phase 1 Part 1; Part 1 SAD pooled, n=18): 0 n (%)
- Limb injury (Phase 1 Part 1; Part 1 SAD pooled, n=18): 0 n (%)
- Medical device site dermatitis (Phase 1 Part 1; Part 1 SAD pooled, n=18): 1 (5.6) n (%)
- Nasal discomfort (Phase 1 Part 1; Part 1 SAD pooled, n=18): 0 n (%)
- Nausea (Phase 1 Part 1; Part 1 SAD pooled, n=18): 1 (5.6) n (%)
- Nervous system disorders (Phase 1 Part 1; Part 1 SAD pooled, n=18): 1 (5.6) n (%)
- Participants with ≥1 TEAE (Phase 1 Part 1; Part 1 SAD pooled, n=18): 4 (22.2%) n (%) and 4 (22.2) n (%)
- Participants with ≥1 TEAE leading to discontinuation of investigational product (Phase 1 Part 1; Part 1 SAD pooled, n=18): 0 n (%)
- Participants with ≥1 TEAE of grade 1 severity (Phase 1 Part 1; Part 1 SAD pooled, n=18): 4 (22.2) n (%)
- Participants with ≥1 TEAE of grade 2 severity (Phase 1 Part 1; Part 1 SAD pooled, n=18): 0 n (%)
- Participants with ≥1 TEAE of grade 3 severity (Phase 1 Part 1; Part 1 SAD pooled, n=18): 0 n (%)
- Participants with ≥1 TESAE (Phase 1 Part 1; Part 1 SAD pooled, n=18): 0 n (%)
- Photophobia (Phase 1 Part 1; Part 1 SAD pooled, n=18): 0 n (%)
- Post procedural erythema (Phase 1 Part 1; Part 1 SAD pooled, n=18): 0 n (%)
- Post procedural inflammation (Phase 1 Part 1; Part 1 SAD pooled, n=18): 0 n (%)
- Procedural pain (Phase 1 Part 1; Part 1 SAD pooled, n=18): 0 n (%)
- Respiratory, thoracic and mediastinal disorders (Phase 1 Part 1; Part 1 SAD pooled, n=18): 1 (5.6) n (%)
- Sensation of foreign body (Phase 1 Part 1; Part 1 SAD pooled, n=18): 0 n (%)
- Skin abrasion (Phase 1 Part 1; Part 1 SAD pooled, n=18): 0 n (%)
- Skin and subcutaneous tissue disorders (Phase 1 Part 1; Part 1 SAD pooled, n=18): 0 n (%)
- Suture rupture (Phase 1 Part 1; Part 1 SAD pooled, n=18): 0 n (%)
- Ventricular tachycardia (Phase 1 Part 1; Part 1 SAD pooled, n=18): 1 (5.6) n (%)
- Vessel puncture site haematoma (Phase 1 Part 1; Part 1 SAD pooled, n=18): 0 n (%)
- Vision blurred (Phase 1 Part 1; Part 1 SAD pooled, n=18): 0 n (%)
- Vomiting (Phase 1 Part 1; Part 1 SAD pooled, n=18): 1 (5.6) n (%)
- Wheezing (Phase 1 Part 1; Part 1 SAD pooled, n=18): 1 (5.6) n (%)
- Deaths, SAEs, AEs of CTCAE grade 3 or higher (Phase 1 Part 1; Parts 1 and 2): No deaths, serious adverse events (SAEs) or AEs of CTCAE grade 3 or higher were reported
- Participants with a TEAE of nsVT during the study (Phase 1 Part 1; Parts 1 and 2): Three
- clinical laboratory results, vital signs, physical examinations, ECGs, oxygen saturation (Phase 1 Part 1; Parts 1 and 2): no clinically significant changes
- Overall safety and tolerability (Phase 1 Part 1; both study parts): safe and well tolerated
- Any TEAE leading to discontinuation of IMP (Phase 1 Part 2; Part 2, 5 mg QD, N=8): 2 n (%)
- Any TEAE leading to discontinuation of IMP (Phase 1 Part 2; Part 2, 15 mg QD, N=9): 1 n (%)
- Any TEAE possibly related to the IMP (as assessed by investigator) (Phase 1 Part 2; Part 2 MAD pooled, N=26): 7 (26.9%) n (%)
- Abdominal pain upper (Phase 1 Part 2; Part 2 MAD pooled, n=26): 0 n (%)
- Application site scab (Phase 1 Part 2; Part 2 MAD pooled, n=26): 0 n (%)
- Breath odor (Phase 1 Part 2; Part 2 MAD pooled, n=26): 1 (3.8) n (%)
- Cardiac disorders (Phase 1 Part 2; Part 2 MAD pooled, n=26): 2 (7.7) n (%)
- Coronavirus infection (Phase 1 Part 2; Part 2 MAD pooled, n=26): 1 (3.8) n (%)
- Cough (Phase 1 Part 2; Part 2 MAD pooled, n=26): 0 n (%)
- Dermatitis contact (Phase 1 Part 2; Part 2 MAD pooled, n=26): 0 n (%)
